This is an account of results in ChEMBL document CHEMBL1255285, “Spontaneous deletion of the methicillin resistance determinant, mecA, partially compensates for the fitness cost associated with high-level vancomycin resistance in Staphylococcus aureus” (2008).

Type in all cases: functional
The test system of assay [1] is Staphylococcus aureus. Put plainly: Antimicrobial activity against oxacillin sensitive and tetracycline resistant Staphylococcus aureus isolate 450MHomodeltamecA with mecA::tetM genotype by broth microdilution method. Summed up: (§1)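 Broth microdilution MIC in cation-adjusted Mueller-Hinton broth per CLSI (formerly NCCLS) guidelines. Strains were routinely grown in brain heart infusion broth or agar at 37°C with shaking at 220 rpm. Vancomycin-passaged derivatives were raised by serial broth passage through 0.5 to 32 µg/ml vancomycin, then maintained on BHI agar with 32 µg/ml vancomycin.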
In general terms: Dilution methods test growth across graded concentrations, often in twofold steps.

Assay [2] concerns Staphylococcus aureus. Description: Antimicrobial activity against oxacillin sensitive Staphylococcus aureus isolate 450MHomoex with SCCmec excised genotype by broth microdilution method. Summed up: as §1
In assay [3] the test system is Staphylococcus aureus. Description: Antimicrobial activity against homotypic oxacillin resistant and vancomycin resistant Staphylococcus aureus isolate 3130V32 by broth microdilution method. Summed up:
as §1

Assay [4] relates to Staphylococcus aureus. Put plainly: Antimicrobial activity against homotypic oxacillin resistant and vancomycin resistant Staphylococcus aureus isolate 5836V32 by broth microdilution method. Summed up:
as §1

Assay [5] relates to Staphylococcus aureus. Description: Antimicrobial activity against oxacillin sensitive and vancomycin resistant Staphylococcus aureus isolate 3130VR by broth microdilution method. An outline of the steps: as §1
Assay [6] has as its system Staphylococcus aureus. Description: Antimicrobial activity against oxacillin sensitive and vancomycin resistant Staphylococcus aureus isolate 5836VR by broth microdilution method. Summed up:
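MIC by broth microdilution in cation-adjusted Mueller-Hinton broth, following CLSI (formerly NCCLS) guidelines. The isolate came from an MRSA parent passaged in broth through stepwise vancomycin (0.5 to 32 µg/ml). It was then kept on BHI agar with 32 µg/ml vancomycin and selected as unable to grow on 6 µg/ml oxacillin. Routine growth was in BHI at 37°C.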

In assay [7] the test system is Staphylococcus aureus. Description: Antimicrobial activity against oxacillin sensitive and tetracycline and vancomycin resistant Staphylococcus aureus isolate 3130V32deltamecA with mecA::tetM genotype by broth microdilution method. Summed up: as §1
Assay [8] relates to Staphylococcus aureus. Put plainly: Antimicrobial activity against oxacillin sensitive and vancomycin resistant Staphylococcus aureus isolate VP32 by broth microdilution method. An outline of the steps: as §1
Assay [9] has as its system Staphylococcus aureus. Description: Antimicrobial activity against heterotypic oxacillin resistant and vancomycin intermediate resistant Staphylococcus aureus isolate 5836 by broth microdilution method. An outline of the steps:
as §1

Assay [10] relates to Staphylococcus aureus. Description: Antimicrobial activity against homotypic oxacillin resistant and vancomycin resistant Staphylococcus aureus isolate 5827V32 by broth microdilution method. Summed up:
as §1

Assay [11] concerns Staphylococcus aureus. Put plainly: Antimicrobial activity against homotypic oxacillin resistant Staphylococcus aureus isolate 450MHomo by broth microdilution method. Summed up: as §1
In assay [12] the test system is Staphylococcus aureus. Put plainly: Antimicrobial activity against homotypic oxacillin resistant and vancomycin intermediate resistant Staphylococcus aureus isolate 5827 by broth microdilution method. An outline of the steps:
as §1

Assay [13] concerns Staphylococcus aureus. Description: Antimicrobial activity against homotypic oxacillin resistant and vancomycin sensitive Staphylococcus aureus isolate 3130 by broth microdilution method. Summed up:
as §1

In brackets after ≈: the same amount, converted by molar mass. A value given as a limit tells only on which side of the number the result lay.

On to `Cc1onc(-c2ccccc2)c1C(=O)N[C@@H]1C(=O)N2[C@@H]1SC(C)(C)[C@@H]2C(=O)O` [OXACILLIN], for which the MIC (usually the least concentration at which growth counts as inhibited) is 0.5 µg/mL (≈ 1.25 µM) in [1]; 0.5 µg/mL (≈ 1.25 µM) in assay [2]; over 8 µg/mL in assay [3]; over 8 µg/mL in assay [4]; 0.5 µg/mL (≈ 1.25 µM) in assay [5]; 0.25 µg/mL (≈ 0.623 µM) in [6]. Moreover, the MIC in assay [7] was 0.5 µg/mL (≈ 1.25 µM); in assay [8], 0.5 µg/mL (≈ 1.25 µM); in [9], over 8 µg/mL; in [10] it was over 8 µg/mL; in [11], over 8 µg/mL; in [12] it was over 8 µg/mL. This compound came in with an MIC in assay [13] of over 8 µg/mL.

As for `CN[C@H](CC(C)C)C(=O)N[C@H]1C(=O)N[C@@H](CC(N)=O)C(=O)N[C@H]2C(=O)N[C@H]3C(=O)N[C@H](C(=O)N[C@H](C(=O)O)c4cc(O)cc(O)c4-c4cc3ccc4O)[C@H](O)c3ccc(c(Cl)c3)Oc3cc2cc(c3O[C@@H]2O[C@H](CO)[C@@H](O)[C@H](O)[C@H]2O[C@H]2C[C@](C)(N)[C@H](O)[C@H](C)O2)Oc2ccc(cc2Cl)[C@H]1O` [VANCOMYCIN], the minimal inhibitory concentration (MIC) in [3], in [4], in assay [5], in assay [6], in assay [7] and in [8] was 32 µg/mL (≈ 22.1 µM) in each case. For the same compound, the MIC in assay [9] turned out to be 8 µg/mL (≈ 5.52 µM); in assay [10], 32 µg/mL (≈ 22.1 µM).
